Measurements published in ChEMBL document CHEMBL1154152, “Synthesis of some novel bioactive 4-oxy/thio substituted-1H-pyrazol-5(4H)-ones via efficient cross-Claisen condensation” (2009).
Converted amounts (≈) assume the structure as drawn.

How the values were obtained:
Type in all cases: functional
Klebsiella sp. = assay: Antibacterial activity against Klebsiella sp. after 24 hrs by disk diffusion method; settings: for MIC: Klebsiella sp., 24 h
Outline: (§1)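 Discs with each concentration, in triplicate, on nutrient agar seeded with fresh bacteria. Incubated 37 °C for 24 h, with solvent and growth controls. Zones of inhibition and MIC recorded.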

[1] = tested on: Trichophyton mentagrophytes; assay: Antifungal activity against Trichophyton mentagrophytes after 3 to 4 days by serial plate dilution method
Aspergillus flavus [2] = assay: Antifungal activity against Aspergillus flavus after 3 to 4 days by serial plate dilution method
Outline: (§2)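 Sabouraud's agar made from peptone, D-glucose and agar, pH 5.7, and lawned with a fungal spore suspension in normal saline. Wells cut with an agar punch received 10–50 mg/ml test compound in DMSO; DMSO-only control plates. Triplicate plates kept at 37 °C for 3–4 days.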

Talaromyces marneffei [3] = assay: Antifungal activity against Penicillium marneffei at 10 to 50 ug/ml after 3 to 4 days by serial plate dilution method
Escherichia coli = assay: Antibacterial activity against Escherichia coli ATTC 25922 after 24 hrs by disk diffusion method; settings: for MIC: Escherichia coli, ATTC 25922, 24 h; outline: as §1
Talaromyces marneffei [4] = assay: Antifungal activity against Penicillium marneffei after 3 to 4 days by serial plate dilution method; outline: as §2
Aspergillus fumigatus [5] = assay: Antifungal activity against Aspergillus fumigatus after 3 to 4 days by serial plate dilution method
Pseudomonas aeruginosa = assay: Antibacterial activity against Pseudomonas aeruginosa ATTC 27853 after 24 hrs by disk diffusion method; settings: for MIC: Pseudomonas aeruginosa, ATTC 27853, 24 h; outline: as §1
Staphylococcus aureus = assay: Antibacterial activity against Staphylococcus aureus ATCC 25923 after 24 hrs by disk diffusion method; settings: for MIC: Staphylococcus aureus, ATCC 25923, 24 h; outline: as §1
Aspergillus fumigatus [6] = assay: Antifungal activity against Aspergillus fumigatus at 10 to 50 ug/ml after 3 to 4 days by serial plate dilution method
[7] = tested on: Trichophyton mentagrophytes; assay: Antifungal activity against Trichophyton mentagrophytes at 10 to 50 ug/ml after 3 to 4 days by serial plate dilution method
Aspergillus flavus [8] = assay: Antifungal activity against Aspergillus flavus at 10 to 50 ug/ml after 3 to 4 days by serial plate dilution method

SMILES | inhibition zone (IZ) (Klebsiella sp.) [mm] | MIC (Klebsiella sp.) [µg/mL] | MIC [1] [µg/mL] | MIC (Aspergillus flavus [2]) [µg/mL] | inhibition zone (IZ) (Talaromyces marneffei [3]) [mm] | inhibition zone (IZ) (Escherichia coli) [mm] | MIC (Escherichia coli) [µg/mL] | MIC (Talaromyces marneffei [4]) [µg/mL] | MIC (Aspergillus fumigatus [5]) [µg/mL] | inhibition zone (IZ) (Pseudomonas aeruginosa) [mm] | MIC (Pseudomonas aeruginosa) [µg/mL] | inhibition zone (IZ) (Staphylococcus aureus) [mm] | MIC (Staphylococcus aureus) [µg/mL] | inhibition zone (IZ) (Aspergillus fumigatus [6]) [mm] | inhibition zone (IZ) [7] [mm] | inhibition zone (IZ) (Aspergillus flavus [8]) [mm]
COCC1=NNC(=O)C1Oc1ccccc1 (configuration not stated) | 20 | 6.25 (≈ 28.4 µM) | 6.25 (≈ 28.4 µM) | 6.25 (≈ 28.4 µM) | 17 | 12 | 25 (≈ 114 µM) | 6.25 (≈ 28.4 µM) | 6.25 (≈ 28.4 µM) | 17 | 6.25 (≈ 28.4 µM) | 17 | 6.25 (≈ 28.4 µM) | 20 | 17 | 18
CC(C)(C)C1=NNC(=O)C1Oc1ccccc1 (configuration not stated) | 18 | 6.25 (≈ 26.9 µM) | 6.25 (≈ 26.9 µM) | 6.25 (≈ 26.9 µM) | 21 | 18 | 6.25 (≈ 26.9 µM) | 6.25 (≈ 26.9 µM) | 6.25 (≈ 26.9 µM) | 20 | 6.25 (≈ 26.9 µM) | 16 | 6.25 (≈ 26.9 µM) | 18 | 19 | 16
CCC1=NNC(=O)C1Oc1ccccc1 (configuration not stated) | 16 | 6.25 (≈ 30.6 µM) | 6.25 (≈ 30.6 µM) | 6.25 (≈ 30.6 µM) | 18 | 18 | 6.25 (≈ 30.6 µM) | 6.25 (≈ 30.6 µM) | 6.25 (≈ 30.6 µM) | 20 | 6.25 (≈ 30.6 µM) | 19 | 6.25 (≈ 30.6 µM) | 17 | 16 | 21
CC1=NNC(=O)C1Sc1ccccc1 (configuration not stated) | 16 | 6.25 (≈ 30.3 µM) | 6.25 (≈ 30.3 µM) | 6.25 (≈ 30.3 µM) | 21 | 13 | 25 (≈ 121 µM) | 6.25 (≈ 30.3 µM) | 6.25 (≈ 30.3 µM) | 19 | 6.25 (≈ 30.3 µM) | 18 | 6.25 (≈ 30.3 µM) | 17 | 18 | 16
CC(C)CC1=NNC(=O)C1Sc1ccccc1 (configuration not stated) | 21 | 6.25 (≈ 25.2 µM) | 6.25 (≈ 25.2 µM) | 6.25 (≈ 25.2 µM) | 18 | 21 | 6.25 (≈ 25.2 µM) | 6.25 (≈ 25.2 µM) | 6.25 (≈ 25.2 µM) | 18 | 6.25 (≈ 25.2 µM) | 19 | 6.25 (≈ 25.2 µM) | 18 | 21 | 18
CC(C)C1=NNC(=O)C1Sc1ccccc1 (configuration not stated) | 16 | 6.25 (≈ 26.7 µM) | 6.25 (≈ 26.7 µM) | 6.25 (≈ 26.7 µM) | 19 | 18 | 6.25 (≈ 26.7 µM) | 6.25 (≈ 26.7 µM) | 6.25 (≈ 26.7 µM) | 17 | 6.25 (≈ 26.7 µM) | 20 | 6.25 (≈ 26.7 µM) | 20 | 16 | 18
CC1=NNC(=O)C1OCc1cccc(Br)c1 (configuration not stated) | 19 | 6.25 (≈ 22.1 µM) | 6.25 (≈ 22.1 µM) | 6.25 (≈ 22.1 µM) | 18 | 11 | 25 (≈ 88.3 µM) | 6.25 (≈ 22.1 µM) | 6.25 (≈ 22.1 µM) | 18 | 6.25 (≈ 22.1 µM) | 21 | 6.25 (≈ 22.1 µM) | 18 | 20 | 19
CCC1=NNC(=O)C1SCc1ccccc1 (configuration not stated) | 17 | 6.25 (≈ 26.7 µM) | 6.25 (≈ 26.7 µM) | 6.25 (≈ 26.7 µM) | 19 | 17 | 6.25 (≈ 26.7 µM) | 6.25 (≈ 26.7 µM) | 6.25 (≈ 26.7 µM) | 20 | 6.25 (≈ 26.7 µM) | 16 | 6.25 (≈ 26.7 µM) | 17 | 17 | 17
CC(C)CC1=NN(C)C(=O)C1Oc1ccccc1 (configuration not stated) | 17 | 6.25 (≈ 25.4 µM) | 6.25 (≈ 25.4 µM) | 6.25 (≈ 25.4 µM) | 19 | 12 | 25 (≈ 101 µM) | 6.25 (≈ 25.4 µM) | 6.25 (≈ 25.4 µM) | 19 | 6.25 (≈ 25.4 µM) | 19 | 6.25 (≈ 25.4 µM) | 16 | 18 | 18
O=C1NN=C(COc2ccccc2)C1Oc1ccccc1 (configuration not stated) | 19 | 6.25 (≈ 22.1 µM) | 6.25 (≈ 22.1 µM) | 6.25 (≈ 22.1 µM) | 18 | 17 | 6.25 (≈ 22.1 µM) | 6.25 (≈ 22.1 µM) | 6.25 (≈ 22.1 µM) | 16 | 6.25 (≈ 22.1 µM) | 18 | 6.25 (≈ 22.1 µM) | 21 | 19 | 20
CC(C)CC1=NNC(=O)C1Sc1ccc(Cl)cc1 (configuration not stated) | 16 | 6.25 (≈ 22.1 µM) | 6.25 (≈ 22.1 µM) | 6.25 (≈ 22.1 µM) | 20 | 11 | 25 (≈ 88.4 µM) | 6.25 (≈ 22.1 µM) | 6.25 (≈ 22.1 µM) | 17 | 6.25 (≈ 22.1 µM) | 18 | 6.25 (≈ 22.1 µM) | 17 | 19 | 18
Cc1cc(C2CCCCC2)n(O)c(=O)c1.NCCO [CICLOPIROX OLAMINE] |  |  | 3.12 | 3.12 | 23 |  |  | 6.25 | 6.25 |  |  |  |  | 26 | 27 | 27
O=C(O)c1cn(C2CC2)c2cc(N3CCNCC3)c(F)cc2c1=O [CIPROFLOXACIN] | 24 | 6.25 (≈ 18.9 µM) |  |  |  | 32 | 6.25 (≈ 18.9 µM) |  |  | 28 | 6.25 (≈ 18.9 µM) | 23 | 6.25 (≈ 18.9 µM) |  |  | 
